Measurements: ChEMBL document CHEMBL2380254, “Optimization of tocotrienols as antiproliferative and antimigratory leads” (Eur J Med Chem, 2013)

Legend:
U-251 = experiment: Growth inhibition of human U251 cells assessed as cell growth at 10 uM after 48 hrs by sulforhodamine B assay; type: functional; conditions: U-251, 48 h, read-out: Activity
How it was run: (§1)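 Single-dose NCI-60 test at 10 µM. Cells were grown in RPMI 1640 with 5% FBS and 2 mM L-glutamine, preincubated 24 h, with T0 plates TCA-fixed. Exposure was 48 h at 37 °C, 5% CO2. Cells were fixed with cold TCA (final 10%, 4 °C, 60 min), stained with SRB and read at 515 nm. Percent growth was taken relative to T0 and untreated control; negative values denote cell kill.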

[1] = Growth inhibition of human Hs 578T cells assessed as cell growth at 10 uM after 48 hrs by sulforhodamine B assay; type: functional; conditions: read-out: Activity
How it was run: (§2)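 NCI-60 single-dose screen at 10 µM: cells in RPMI 1640 with 5% FBS, preincubated 24 h, then exposed 48 h at 37 °C. TCA fixation (16% final for suspension cells), SRB staining, absorbance 515 nm. Percent growth relative to time-zero and untreated control plates; negative values indicate cell kill.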

RPMI-8226 = experiment: Growth inhibition of human RPMI8226 cells after 48 hrs by sulforhodamine B assay; type: functional; conditions: RPMI-8226, 48 h
How it was run: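 NCI-60 suspension lines in RPMI 1640 with 5% FBS and 2 mM L-glutamine, preincubated 24 h. A five-concentration 10-fold series (0.001–100 µM) was given for 48 h at 37 °C. Settled cells were fixed with 80% TCA (16% final), stained with SRB, and read at 515 nm. GI50 was taken where 100×(T−T0)/(C−T0)=50, with T0 plates fixed at drug addition.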

MDA-MB-231 = experiment: Antiproliferative activity against human MDA-MB-231 cells by MTT assay; type: functional, cell-based
How it was run: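 Cells plated at 8 × 10^3/well (MDA-MB-231) or 10^4/well (MCF7) in 96-well plates. Compounds fed in media with 5% FBS (MDA-MB-231) or 1% FBS (MCF7). MTT read-out of viable cells.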

CAKI-1 = experiment: Growth inhibition of human CAKI-1 cells after 48 hrs by sulforhodamine B assay; type: functional; conditions: CAKI-1, 48 h
How it was run: (§3)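 NCI-60 screen: cells in RPMI 1640 with 5% FBS and 2 mM glutamine, 5000–40,000 cells/well, preincubated 24 h. Five concentrations (10-fold dilutions; 100 to 0.001 µM) applied for 48 h at 37 °C. TCA fixation, SRB stain, absorbance at 515 nm. Time-zero plates included; GI50 where 100×(T−T0)/(C−T0)=50.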

SN12C = experiment: Growth inhibition of human SN12C cells assessed as cell growth at 10 uM after 48 hrs by sulforhodamine B assay; type: functional; conditions: read-out: Activity; how it was run: as §1
SF-539 = experiment: Growth inhibition of human SF539 cells after 48 hrs by sulforhodamine B assay; type: functional; conditions: SF-539, 48 h
How it was run: (§4)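 NCI-60 panel cells grown in RPMI 1640 with 5% FBS and 2 mM L-glutamine, seeded at 5000–40,000 cells/well and preincubated 24 h. Five 10-fold dilutions (0.001–100 µM) from DMSO stocks were added for 48 h at 37 °C. Adherent cells were fixed with cold TCA (10% final) for 60 min at 4 °C, stained with 0.4% SRB, and read at 515 nm. GI50 was set where 100×(T−T0)/(C−T0)=50.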

KM12 = experiment: Growth inhibition of human KM12 cells after 48 hrs by sulforhodamine B assay; type: functional; conditions: KM12, 48 h; how it was run: as §3
PC-3 = experiment: Growth inhibition of human PC3 cells assessed as cell growth at 10 uM after 48 hrs by sulforhodamine B assay; type: functional; conditions: PC-3, 48 h, read-out: Activity
How it was run: (§5)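 Single-dose NCI-60 screen: adherent cells in RPMI 1640 with 5% FBS were exposed to 10 µM for 48 h at 37 °C after a 24 h preincubation. They were fixed in situ with cold TCA (10% final), stained with 0.4% SRB in 1% acetic acid, solubilized in 10 mM Tris base, and read at 515 nm. Percent growth was taken relative to time-zero and control plates.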

SF-295 = experiment: Growth inhibition of human SF295 cells after 48 hrs by sulforhodamine B assay; type: functional; conditions: SF-295, 48 h; how it was run: as §4
MDA-MB-468 = experiment: Growth inhibition of human MDA-MB-468 cells assessed as cell growth at 10 uM after 48 hrs by sulforhodamine B assay; type: functional; conditions: MDA-MB-468, 48 h, read-out: Activity; how it was run: as §5
[2] = Growth inhibition of human HCC2998 cells assessed as cell growth at 10 uM after 48 hrs by sulforhodamine B assay; type: functional; conditions: HCC 2998, 48 h, read-out: Activity; how it was run: as §2
HOP-62 = experiment: Growth inhibition of human HOP62 cells after 48 hrs by sulforhodamine B assay; type: functional; conditions: HOP-62, 48 h; how it was run: as §3
CCRF-CEM [3] = experiment: Growth inhibition of human CCRF-CEM cells assessed as cell growth at 10 uM after 48 hrs by sulforhodamine B assay; type: functional; conditions: read-out: Activity; how it was run: as §2
RXF 393 = experiment: Growth inhibition of human RXF393 cells after 48 hrs by sulforhodamine B assay; type: functional; conditions: RXF 393, 48 h; how it was run: as §4
ACHN = experiment: Growth inhibition of human ACHN cells after 48 hrs by sulforhodamine B assay; type: functional; how it was run: as §3
NCI-H322M = experiment: Growth inhibition of human NCI-H322M cells assessed as cell growth at 10 uM after 48 hrs by sulforhodamine B assay; type: functional; conditions: read-out: Activity; how it was run: as §5
SNB-19 = experiment: Growth inhibition of human SNB19 cells after 48 hrs by sulforhodamine B assay; type: functional; conditions: SNB-19, 48 h
How it was run: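 NCI-60 five-dose screen. Cells were grown in RPMI 1640 with 5% FBS and 2 mM L-glutamine, plated at 5000–40,000 cells/well and incubated 24 h before dosing, with T0 plates TCA-fixed. DMSO stocks were diluted to doses of […] and exposed 48 h at 37 °C, 5% CO2. Cells were fixed with cold TCA (final 10%, 60 min, 4 °C), stained with 0.4% SRB in 1% acetic acid for 10 min, solubilized in 10 mM trizma base and read at 515 nm. GI50 is where 100×(T−T0)/(C−T0)=50.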

CCRF-CEM [4] = experiment: Growth inhibition of human CCRF-CEM cells after 48 hrs by sulforhodamine B assay; type: functional; how it was run: as §3
DU-145 = experiment: Growth inhibition of human DU145 cells assessed as cell growth at 10 uM after 48 hrs by sulforhodamine B assay; type: functional; conditions: DU-145, 48 h, read-out: Activity; how it was run: as §2
SK-MEL-28 = experiment: Growth inhibition of human SK-MEL-28 cells assessed as cell growth at 10 uM after 48 hrs by sulforhodamine B assay; type: functional; conditions: SK-MEL-28, 48 h, read-out: Activity; how it was run: as §5
LOX IMVI = experiment: Growth inhibition of human LOXIMVI cells after 48 hrs by sulforhodamine B assay; type: functional; how it was run: as §3
M14 = experiment: Growth inhibition of human M14 cells after 48 hrs by sulforhodamine B assay; type: functional; conditions: M14, 48 h; how it was run: as §3
UACC-62 = experiment: Growth inhibition of human UACC62 cells assessed as cell growth at 10 uM after 48 hrs by sulforhodamine B assay; type: functional; conditions: UACC-62, 48 h, read-out: Activity; how it was run: as §1

Structure (SMILES)	growth at 10 µM (U-251)	growth at 10 µM [1]	IC50 (MDA-MB-231)	growth at 10 µM (SN12C)	growth at 10 µM (PC-3)	growth at 10 µM (MDA-MB-468)	growth at 10 µM [2]	growth at 10 µM (CCRF-CEM [3])	growth at 10 µM (NCI-H322M)	growth at 10 µM (DU-145)	growth at 10 µM (SK-MEL-28)	growth at 10 µM (UACC-62)	other results
CC(C)=CCC/C(C)=C/CC/C(C)=C/CC[C@]1(C)CCc2c3c(cc(C)c2O1)OCN(CCc1ccc(O)cc1)C3	-32%	-6.12%	> 5 µM	65.6%	61.1%	-44.6%	-84.7%	2.75%	29.7%	42.1%	-83.8%	–	GI50 (RPMI-8226): 4.03 µM; GI50 (CAKI-1): 5.31 µM; GI50 (SF-539): 6.41 µM; GI50 (KM12): 1.6 µM; GI50 (SF-295): 6.22 µM; GI50 (HOP-62): 5.66 µM; GI50 (RXF 393): 3.34 µM; GI50 (ACHN): 5.94 µM; GI50 (SNB-19): 5.89 µM; GI50 (CCRF-CEM [4]): 1.75 µM; GI50 (LOX IMVI): 2.09 µM; GI50 (M14): 6.66 µM
COc1ccc(CCNCc2c(O)c(C)c(C)c3c2CC[C@@](C)(CC/C=C(\C)CC/C=C(\C)CCC=C(C)C)O3)cc1OC	83.7%	121%	–	74%	82.7%	59.1%	-25.9%	75.3%	95.6%	110%	92.6%	98.3%	–
CC(C)=CCC/C(C)=C/CC/C(C)=C/CC[C@]1(C)CCc2c3c(cc(C)c2O1)OCN(CCCCCCCCCCO)C3	74%	99%	12.4 µM	92.7%	88.7%	83.8%	98.5%	49.5%	104%	100%	99.9%	109%	–
COc1ccc(CCN2COc3c(C)c(C)c4c(c3C2)CC[C@@](C)(CC/C=C(\C)CC/C=C(\C)CCC=C(C)C)O4)cc1OC	88.4%	198%	> 50 µM	87.3%	94.3%	95.1%	70.5%	78%	101%	111%	93.6%	96.5%	–
CC(C)=CCC/C(C)=C/CC/C(C)=C/CC[C@]1(C)CCc2c(CNCCc3ccc(O)cc3)c(O)c(C)c(C)c2O1	93%	133%	–	95.1%	79.5%	104%	57.7%	75.2%	100%	111%	93.4%	106%	–
CC(C)=CCC/C(C)=C/CC/C(C)=C/CC[C@]1(C)CCc2c3c(c(C)c(C)c2O1)OCN(CCc1ccc(O)cc1)C3	81.8%	91.8%	> 5 µM	85.4%	79.9%	88.8%	23.3%	49.6%	96%	107%	76.6%	104%	–
CC(C)=CCC/C(C)=C/CC/C(C)=C/CC[C@]1(C)CCc2c3c(c(C)c(C)c2O1)OCN(CCCCCCCCCCO)C3	78.7%	96.5%	15.7 µM	99.4%	84.3%	91.9%	97.9%	87.7%	101%	67%	98.2%	103%	–
CC(C)=CCC/C(C)=C/CC/C(C)=C/CC[C@]1(C)CCc2c3c(cc(C)c2O1)OCN(CCCCCCCCCCCCO)C3	59.1%	93.2%	> 50 µM	71.8%	58.5%	77.4%	68.7%	13.6%	86%	85.4%	75.3%	67.2%	–
CC(C)=CCC/C(C)=C/CC/C(C)=C/CC[C@]1(C)CCc2c3c(cc(C)c2O1)OCN(CCCCCCCCO)C3	-95.8%	12%	11.7 µM	-70.7%	–	-90.7%	-90.9%	-29.7%	-76.3%	-57.7%	-89.2%	-15.3%	GI50 (RPMI-8226): 1.22 µM; GI50 (CAKI-1): 4.07 µM; GI50 (SF-539): 1.28 µM; GI50 (KM12): 0.784 µM; GI50 (SF-295): 1.02 µM; GI50 (HOP-62): 2.7 µM; GI50 (RXF 393): 0.551 µM; GI50 (ACHN): 2.16 µM; GI50 (SNB-19): 1.36 µM; GI50 (CCRF-CEM [4]): 0.865 µM; GI50 (LOX IMVI): 0.622 µM; GI50 (M14): 1.14 µM
CC(C)=CCC/C(C)=C/CC/C(C)=C/CC[C@]1(C)CCc2c3c(c(C)c(C)c2O1)OCN(CCCCCCCCCCCCO)C3	90.3%	103%	> 50 µM	97.4%	81.3%	106%	102%	95.2%	90.7%	109%	110%	89.5%	–
CC(C)=CCC/C(C)=C/CC/C(C)=C/CC[C@]1(C)CCc2cc(O)c(C)c(C)c2O1 [GAMMA-TOCOTRIENOL]	102%	102%	9.4 µM	96%	96.6%	108%	115%	84%	95.2%	99.7%	97.3%	108%	–
